Measurements taken from PubChem BioAssay.
Results filed as inconclusive are left out.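 Rule for the calls, unless noted: active = viability increase at or above a cutoff of the median across tested compounds plus 3 SD (cut at about 8.5% in these data, passing the limit was not always enough); inconclusive = some gains above the cutoff, reason not given; inactive = the rest.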

Experiments:
[1] = S. cerevisiae growth inhibition in permissive medium (OD615), pilot counter-assay for S. cerevisiae lifespan shortening project, permissive growth control (AID 705;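 active = growth inhibition above 25% in both replicates, a cutoff set 3 SD above the mean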); conditions: OD615, 24 h, at 10 µM, hits give high values
Summary of the method: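 System: Engineered DeaD yeast | Buffer or medium: SC raffinose/galactose permissive medium | Incubation: Cells pre-grown 4 h, then 24 h compound exposure, 30 °C humidified | Measured by: Absorbance (optical density) at 615 nm | Read-out: Reduction in yeast growth (OD615)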

[2] = S. cerevisiae growth inhibition in restrictive medium, OD615, pilot screen, restrictive growth control, yeast lifespan reduction project (AID 706;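 active = growth inhibition above a set limit, 3 SD over mean compound inhibition, in both replicates, cut at about 43% in these data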;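 note: modified DeaD lifespan yeast strain shifted to restrictive glucose medium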); conditions: OD615, 48 h, at 10 µM, hits give high values
Summary of the method: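 Material: modified S. cerevisiae; Medium: glucose-based CSMM-D restrictive medium; Compound dosing: one concentration, 10 µM final, 0.25% DMSO; Incubation: 48 h compound exposure at 30 °C; Measured by: OD615.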

[3] = doxorubicin toxicity protection in MRP-1 cells – H69AR cells, CellTiter-Glo, duplicate, MRP-1 activator project, pilot screen (AID 807); conditions: H69AR viability with doxorubicin, CellTiter-Glo luminescence; at 10 µM; hits give high values;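 note: compound pretreatment 18-22 h then 72 h combined with doxorubicin; 0% = doxorubicin alone and 100% = vehicle without doxorubicin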
[4] = viability of HCT116 without oncogenic beta-catenin – human colon tumor cells, pilot screen (AID 823;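 active = cell viability at or below a set limit in both duplicate runs, the limit being the all-compound median minus 4 SD, cut at about 23% in these data, passing the limit was not always enough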;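 note: 0% = wells killed by 20 µM Hyamine and 100% = untreated DMSO cell wells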); conditions: HCT116 beta-catenin knockout viability, CellTiter-Glo, 60 h; at 10 µM; hits give low values
[5] = viability of PTEN-null HCT116 cells – cell-based, HCT116 clonal line, CellTiter-Glo, pilot screen (AID 824;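 active = viability at or below 27.92% in each of two runs, the all-compound median minus 4 SD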;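 note: 0% = 20 µM Hyamine control and 100% = vehicle cell control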); conditions: HCT116 PTEN-deleted viability, 60 h, at 10 µM, hits give low values
[6] = RAM pathway blockade in budding yeast – dse1pr::URA3 reporter, 5-FOA selection, pilot screen (AID 869;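 active = inhibition over a set limit, the all-compound mean plus 3 SD, in both replicate runs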;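 note: 0% = DMSO wells with no growth and 100% = 10 µM 1-NA-PP1 with full growth; RAM network block rescues cells from 5-FOA so hits raise OD615 growth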); conditions: S. cerevisiae dse1pr::URA3 5-FOA growth, OD615, 2 d; at 10 µM; hits give high values; strain carries analog-sensitive mutant Cbk1 kinase
[7] = RAM signaling pathway blockade in yeast – S. cerevisiae, Pdr1DBD-CYC8 efflux-inhibited sensitized strain, primary screen (AID 1298;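 active = RAM network inhibition above 8.4% in each of two replicates, 3 SD over the compound average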;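 note: 0% = DMSO untreated cells without growth and 100% = 10 µM 1-NA-PP1 full growth; higher means more yeast growth rescued from 5-FOA killing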); conditions: S. cerevisiae cbk1-as DSE1-URA3 strain, 5-FOA growth OD615, 2 d; at 50 µM; hits give high values

N#Cc1ccccc1Cn1c(=O)n(-c2ccc(CC(=O)NCc3ccco3)cc2)c(=O)c2sccc21
inactive: growth inhibition [1] -3.44% | growth inhibition [2] 3.28% | viability increase [3] -1.7% | viability [4] 97.8% | viability [5] 99.6% | inhibition [6] 2.13% | RAM network inhibition [7] 4.46%

CC(c1ccccc1)C1C(C#N)=C(N)OC2=C1C(=O)CCC2 (centres undefined)
inactive: growth inhibition [1] -19% | growth inhibition [2] -12.4% | viability increase [3] -0.93% | viability [4] 88% | viability [5] 91.3% | inhibition [6] 3.24% | RAM network inhibition [7] 1.95%

O=C(Nc1ccccc1)OCC1CCCN2CCCCC12 (centres undefined)
inactive: growth inhibition [1] -12.9% | growth inhibition [2] -13.1% | viability increase [3] -0.94% | viability [4] 95.7% | viability [5] 97.4% | inhibition [6] 0.69% | RAM network inhibition [7] 3.65%

Cc1ccc(C2/C(=C(/O)c3ccc(Cl)cc3)C(=O)C(=O)N2CC2CCCO2)o1 (centres undefined)
inactive: growth inhibition [1] -7.4% | growth inhibition [2] 12.5% | viability increase [3] -3.2% | viability [4] 95.1% | viability [5] 96.4% | inhibition [6] 0.77% | RAM network inhibition [7] -0.36%

Cc1nc2ccccc2c2oc(C(=O)NC3CC3)cc12
inactive: growth inhibition [1] -8% | growth inhibition [2] 5.36% | viability increase [3] -2.61% | viability [4] 112% | viability [5] 89.6% | inhibition [6] 0.79% | RAM network inhibition [7] -1.66%

COC(=O)c1cc(=O)nc2scc(C)n12
inactive: growth inhibition [1] -13% | growth inhibition [2] -18.9% | viability increase [3] -0.3% | viability [4] 103% | viability [5] 99.5% | inhibition [6] 0.885% | RAM network inhibition [7] 4.74%

N#CCCn1c(C(C#N)(CCC#N)CCC#N)nc2ccccc21
inactive: growth inhibition [1] 5.8% | growth inhibition [2] 5.04% | viability increase [3] -0.72% | viability [4] 96.5% | viability [5] 99.4% | inhibition [6] 1.6% | RAM network inhibition [7] 1.63%

Cc1cc(C)n2nc(C(=O)Oc3ccc4c(c3)OCO4)nc2n1
inactive: growth inhibition [1] -3.75% | growth inhibition [2] -24% | viability increase [3] -1.75% | viability [4] 99% | viability [5] 104% | inhibition [6] 1.7% | RAM network inhibition [7] 3.06%

Cc1cc(NCc2ccccc2)nc(-c2ccccc2O)n1
inactive: growth inhibition [1] -1.8% | growth inhibition [2] -4.48% | viability increase [3] -1.24% | viability [4] 69.5% | viability [5] 70% | inhibition [6] 0.345% | RAM network inhibition [7] 0.61%

CCN(CC)CCCNC(=O)Cn1cc2c(n1)CCC(C)C2 (centres undefined)
inactive: growth inhibition [1] -3.44% | growth inhibition [2] -0.585% | viability increase [3] -1.22% | viability [4] 96.9% | viability [5] 98.1% | inhibition [6] 2.05% | RAM network inhibition [7] 2.3%

CNC(=O)c1sc2nc(-c3ccc(OC)cc3)cn2c1C
inactive: growth inhibition [1] 3.27% | growth inhibition [2] 2.45% | viability increase [3] 1.57% | viability [4] 104% | viability [5] 106% | inhibition [6] 2% | RAM network inhibition [7] 0.64%

O=C1c2ccccc2C(=O)N1CCCc1nc2ccccc2c(=O)n1Cc1ccco1
inactive: growth inhibition [1] -12.9% | growth inhibition [2] -12.6% | viability increase [3] -1.68% | viability [4] 93.6% | viability [5] 93.5% | inhibition [6] 3.96% | RAM network inhibition [7] 7.66%

CCOC(=O)c1c(NC(=O)c2cccs2)sc2c1CCCC2
inactive: growth inhibition [1] -6.96% | growth inhibition [2] -21.1% | viability increase [3] -4.82% | viability [4] 101% | viability [5] 83.5% | inhibition [6] 3.56% | RAM network inhibition [7] 8%

COCC(=O)Nc1ccc(C(N)=O)cc1
inactive: growth inhibition [1] -13.6% | growth inhibition [2] -6.43% | viability increase [3] -0.44% | viability [4] 96.5% | viability [5] 95.3% | inhibition [6] 1.91% | RAM network inhibition [7] 7.41%

CCC(CC)C(=O)NCCc1cc2ccc(C)c(C)c2[nH]c1=O
inactive: growth inhibition [1] -14.2% | growth inhibition [2] -21.4% | viability increase [3] -1.66% | viability [4] 103% | viability [5] 96.6% | inhibition [6] 1.66% | RAM network inhibition [7] 2.56%

O=C(CN(C1CCCCC1)S(=O)(=O)c1ccc(Cl)cc1)NCc1ccncc1
inactive: growth inhibition [1] -6.84% | growth inhibition [2] 3.38% | viability increase [3] -2.2% | viability [4] 79.8% | viability [5] 79.4% | inhibition [6] 1.56% | RAM network inhibition [7] 3.63%

N#CC1=C2SCN(c3ccc(F)cc3)CN2C(=O)CC1c1cccc(F)c1 (centres undefined)
inactive: growth inhibition [1] 4.17% | growth inhibition [2] 7.57% | viability increase [3] -2.71% | viability [4] 104% | viability [5] 96.7% | inhibition [6] 1.06% | RAM network inhibition [7] 7.08%

CN(C)S(=O)(=O)c1ccc2c(c1)c(=O)c(C(=O)N1CCN(c3ccccn3)CC1)cn2C
inactive: growth inhibition [1] -5.42% | growth inhibition [2] 5.45% | viability increase [3] 1.06% | viability [4] 97.9% | viability [5] 104% | inhibition [6] 0.415% | RAM network inhibition [7] 4.54%

CCOCCCNC(=O)C(c1ccc(OC)cc1)N(Cc1ccc2c(c1)OCO2)C(=O)CNC(C)=O (centres undefined)
inactive: growth inhibition [1] -6.78% | growth inhibition [2] 3.73% | viability increase [3] 2.19% | viability [4] 104% | viability [5] 107% | inhibition [6] 1.34% | RAM network inhibition [7] 4.4%

O=C(CSc1nnc(Cc2cc(=O)[nH]c(=O)[nH]2)n1-c1ccc(F)cc1)NC1CCCC1
inactive: growth inhibition [1] -14.8% | growth inhibition [2] -7.13% | viability increase [3] -1.18% | viability [4] 105% | viability [5] 102% | inhibition [6] 0.96% | RAM network inhibition [7] 6.6%

O=C(CCSc1nc(-c2ccc3c(c2)OCO3)cc(C(F)(F)F)n1)NCc1ccco1
inactive: growth inhibition [1] -4.51% | growth inhibition [2] -2.02% | viability increase [3] -2.85% | viability [4] 74.8% | viability [5] 74.6% | inhibition [6] 2.63% | RAM network inhibition [7] 2.97%

Cc1ccc(-n2nc3ccc(N)cc3n2)cc1
inactive: growth inhibition [1] -12.9% | growth inhibition [2] 5.77% | viability increase [3] -5.26% | viability [4] 80% | viability [5] 78.5% | inhibition [6] 2.38% | RAM network inhibition [7] 2.79%

Nc1ccc(C(=O)c2ccc3c(c2)OCCO3)cc1N
inactive: growth inhibition [1] 4.75% | growth inhibition [2] 6.96% | viability increase [3] -6.58% | viability [4] 102% | viability [5] 97.5% | inhibition [6] 0.375% | RAM network inhibition [7] 4.41%

Cc1cc2cc(CNC(=O)c3ccc(Br)o3)ccc2[nH]1
inactive: growth inhibition [1] -6.49% | growth inhibition [2] -9.17% | viability increase [3] -1.33% | viability [4] 86.5% | viability [5] 85.1% | inhibition [6] 3.64% | RAM network inhibition [7] 8.22%

Cc1cccc(-c2nc(CS(=O)CC(=O)NC3CCCC3)c(C)o2)c1 (centres undefined)
inactive: growth inhibition [1] 6.19% | growth inhibition [2] 1.96% | viability increase [3] -3.32% | viability [4] 94.5% | viability [5] 91.7% | inhibition [6] 3.42% | RAM network inhibition [7] 4.67%

COc1cc(C)c(S(=O)(=O)NCc2ccc3c(c2)OCO3)cc1C
inactive: growth inhibition [1] -2.38% | growth inhibition [2] 3% | viability increase [3] 0.6% | viability [4] 106% | viability [5] 102% | inhibition [6] -0.055% | RAM network inhibition [7] -0.06%

CCOC(=O)c1ccc(Nc2cc(C)nc3nc(C)nn23)cc1
inactive: growth inhibition [1] -5.61% | growth inhibition [2] 4.27% | viability increase [3] -4.45% | viability [4] 103% | viability [5] 103% | inhibition [6] 0.015% | RAM network inhibition [7] 1%

CC1CCCN(C(=O)C2CCN(S(=O)(=O)c3cccc4cccnc34)CC2)C1 (centres undefined)
inactive: growth inhibition [1] 1.07% | growth inhibition [2] 3.5% | viability increase [3] -3.54% | viability [4] 89.6% | viability [5] 85.6% | inhibition [6] 1.04% | RAM network inhibition [7] 5.46%

CSCCC(/C(O)=C(\C#N)c1nc2ccccc2[nH]1)N1C(=O)c2ccccc2C1=O (centres undefined)
inactive: growth inhibition [1] -14.1% | growth inhibition [2] -11.8% | viability increase [3] 0% | viability [4] 89.8% | viability [5] 90.8% | inhibition [6] 2.82% | RAM network inhibition [7] 7.67%

CC(Nc1ncnc2nc[nH]c12)c1ccccc1 (centres undefined)
inactive: growth inhibition [1] -8.48% | growth inhibition [2] 10.5% | viability increase [3] -1.31% | viability [4] 95.3% | viability [5] 88.9% | inhibition [6] 0.985% | RAM network inhibition [7] 4.02%

O=C(O)CCC(C(=O)O)n1c(O)c(C2=c3ccccc3=NC2=O)sc1=S (centres undefined)
inactive: growth inhibition [1] -5.76% | growth inhibition [2] -1.01% | viability increase [3] -4.54% | viability [4] 97.7% | viability [5] 95.3% | inhibition [6] 2.23% | RAM network inhibition [7] -0.11%

CC(=O)Nc1ccc(OC/C=C(\C)Cl)cc1
inactive: growth inhibition [1] -16.6% | growth inhibition [2] -7.54% | viability increase [3] -1.2% | viability [4] 101% | viability [5] 101% | inhibition [6] 0.895% | RAM network inhibition [7] 2.95%

CC(/C=C/c1ccccc1)=N/O
inactive: growth inhibition [1] -2.33% | growth inhibition [2] 2.71% | viability increase [3] 0.26% | viability [4] 98.3% | viability [5] 106% | inhibition [6] -0.595% | RAM network inhibition [7] 4.55%

CCn1c(=O)cc(OCC(=O)Nc2ccccc2C#N)c2ccccc21
inactive: growth inhibition [1] -22.1% | growth inhibition [2] -8.12% | viability increase [3] -1.86% | viability [4] 95.1% | viability [5] 94.7% | inhibition [6] 2.12% | RAM network inhibition [7] 4.46%

CCOC(=O)c1ccc(N2CSC3=C(C#N)C(c4ccc(OC)cc4OC)CC(=O)N3C2)cc1 (centres undefined)
inactive: growth inhibition [1] 6.21% | growth inhibition [2] 24.4% | viability increase [3] -4.16% | viability [4] 92.3% | viability [5] 93.2% | inhibition [6] 2.44% | RAM network inhibition [7] 1.72%

O=S(=O)(c1ccccc1)N1CCN(C2CCN(Cc3ccccc3)CC2)CC1
inactive: growth inhibition [1] -10.8% | growth inhibition [2] -0.305% | viability increase [3] -1.86% | viability [4] 90.3% | viability [5] 94.4% | inhibition [6] 0.155% | RAM network inhibition [7] 2.72%

CCOCCCNC(=O)Cc1cc(=O)[nH]c(=O)[nH]1
inactive: growth inhibition [1] -20.6% | growth inhibition [2] -19.6% | viability increase [3] -0.42% | viability [4] 99.2% | viability [5] 94.1% | inhibition [6] 1.44% | RAM network inhibition [7] 4.84%
